# Compound activity: PubChem, Sanford-Burnham Center for Chemical Genomics
# SENP6 inh – inhibitors of human SENP6 protease; Recombinant SENP6 catalytic domain, aminoluciferin luminescence; Q9GZR1; inhibition, % at 10 µM; 1.8% of 330,000 active;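 active = inhibition above about 50% at the single tested dose, limit read from the data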
# SENP1 FRET inh – SENP1 (human) catalytic domain inhibition. AID 624204. recombinant SENP1 catalytic domain, CyPet-SUMO1-YPet FRET cleavage. 0.21% of 360,000 active. inhibition, % at 10 µM;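 active = inhibition at least 30% at 10 µM, raw YFP signal under a set limit, fluorescence ratio 0.5 to 1.5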
#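 System: Recombinant human SENP1 catalytic domain, His6-tagged | Incubation: Enzyme reaction for 50 min at room temperature, dark | Medium: Tris pH 8 with BME, BSA, NP40 and catalase | Also added: 25 nM SUMO1 FRET substrate | Compound: 10 µM single point, 0.5% DMSO | Measured by: FRET fluorescence in CFP and YFP emission channels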
# SENP8 block-1 – inhibitors of human SENP8 protease; AID 602440; inhibition, % at 20 µM; 0.64% of 360,000 active; recombinant SENP8, Nedd8 substrate fluorescence; Q96LD8; in the data active = inhibition mostly above about 40%, no sharp cut-off; inactive = mostly below about 27%
# Target sequence (Q96LD8 whole entry, looked up): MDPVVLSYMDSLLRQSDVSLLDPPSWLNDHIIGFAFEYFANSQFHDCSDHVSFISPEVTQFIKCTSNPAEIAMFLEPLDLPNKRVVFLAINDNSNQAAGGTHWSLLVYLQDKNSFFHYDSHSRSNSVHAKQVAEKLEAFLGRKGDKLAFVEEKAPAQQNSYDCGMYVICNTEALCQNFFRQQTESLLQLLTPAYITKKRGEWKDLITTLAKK
# SENP7 block – blocks the human protease SENP7. Q9BQF6. recombinant SENP7, Z-RLRGG-aminoluciferin luminescence, 40 min. AID 434973. inhibition, % at 5 µM. 1.5% of 330,000 active;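 active = inhibition above about 50% at the single test dose, limit read from the data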
# SENP8 block-2 – blocks the human protease SENP8; Q96LD8; purified SENP8, Z-RLRGG-aminoluciferin cleavage, luminescence; inhibition, % at 10 µM; 1.2% of 330,000 active; in the data active = inhibition above about 50%
# SENP8 conf – confirmation of human SENP8 protease inhibitors | shares compounds with SENP7 block | AID 488912 | inhibition, % at 12.5 µM | Recombinant SENP8, Z-RLRGG-aminoluciferin luminescence, 60 min | 40% of 6,200 active;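 active = mean inhibition across replicates above about 50%, limit read from the data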
# SENP6 conf – confirmation of human SENP6 protease inhibitors | shares compounds with SENP7 block | AID 488915 | inhibition, % at 12.5 µM | recombinant SENP6, Z-RLRGG-aminoluciferin luminescence | 58% of 6,200 active
# SENP7 conf – human SENP7 inhibition, confirmed | shares compounds with SENP7 block | recombinant SENP7, Z-RLRGG-aminoluciferin luminescence, 40 min | 69% of 6,200 active | inhibition, % at 12.5 µM | AID 488917
# Casp3 select – inhibits human caspase-3 in SENP selectivity test; shares compounds with SENP7 block; purified caspase-3, Z-DEVD-aminoluciferin luminescence, 60 min; inhibition, % at 12.5 µM; 60% of 6,200 active;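 active = mean inhibition above about 50%, limit read from the data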
# Target sequence (P42574 28-227 limits assumed): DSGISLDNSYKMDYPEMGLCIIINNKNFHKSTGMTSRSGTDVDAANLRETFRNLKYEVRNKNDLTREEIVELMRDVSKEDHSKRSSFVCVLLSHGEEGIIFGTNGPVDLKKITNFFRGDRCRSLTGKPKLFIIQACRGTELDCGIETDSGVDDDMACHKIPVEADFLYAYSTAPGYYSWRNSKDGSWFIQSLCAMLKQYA
# SENP luc ctr – luminescence interference (SENP counter-screen). 39% of 6,200 active. shares compounds with SENP7 block. Pre-incubated SENP8/Z-RLRGG-aminoluciferin, luciferase luminescence interference. inhibition, % at 12.5 µM;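 active = mean inhibition above about 50% when retested at one dose, limit read from the data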
# Hits are given with their value; - = inactive; . = not tested or not shown. Shown are actives, neighbours in structure and some others; about 2.5% of the full set was active somewhere.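 The calls were made as follows, unless noted: active = mean inhibition above about 50% in the one-dose retest (limit read from the data); inactive = the rest.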
SMILES,SENP6 inh,SENP1 FRET inh,SENP8 block-1,SENP7 block,SENP8 block-2,SENP8 conf,SENP6 conf,SENP7 conf,Casp3 select,SENP luc ctr
O=[N+]([O-])c1c(NCCCO)cc(Sc2nc3ccccc3s2)c2nonc12,82,-,-,80,91,-,-,-,-,-
Cc1ccsc1/C=C1\CCc2ccccc2C1=O,94,-,-,99,96,100,101,104,100,96
Cc1ccccc1-c1nc(-c2ccccn2)no1,97,-,-,100,96,98,99,102,98,98
O=C(COc1ccc(Cl)cc1)Nc1ncc([N+](=O)[O-])s1,.,-,-,.,.,.,.,.,.,.
CCN(c1ccccc1)c1nc(=O)c2cccnc2s1,-,-,-,-,-,.,.,.,.,.
O=C1Nc2cc(C(=O)N3CCN(c4ccccc4F)CC3)ccc2NC1CSCc1ccccc1F (centres undefined),-,.,.,-,-,.,.,.,.,.
Cc1ccc(-c2noc(CNS(=O)(=O)c3ccccc3)n2)cc1,-,-,-,-,-,.,.,.,.,.
CCC(=O)OCCNc1cc(Sc2nc3ccccc3s2)c2nonc2c1[N+](=O)[O-],72,-,60,-,-,-,-,-,-,-
O=C(C[n+]1cc(Br)cc(Br)c1)c1ccc(Cl)cc1,-,-,-,-,-,.,.,.,.,.
O=C(Nc1sc2c(c1C(=O)O)CCCCC2)c1ccccc1F,96,-,-,86,94,97,98,102,95,80
Cc1cc(C(=O)Nc2nnc(C(F)(F)F)s2)cs1,76,-,-,58,65,66,68,86,84,-
O=C(/C=C/c1ccccc1F)c1cccc([N+](=O)[O-])c1,-,-,-,-,-,.,.,.,.,.
CCOc1ccc(S(=O)(=O)N(C)CC(=O)NCc2ccccn2)cc1Cl,-,-,-,-,-,.,.,.,.,.
CCc1ccc2oc(-c3cc(N)ccc3Cl)nc2c1,95,-,-,95,92,95,97,101,82,78
O=C1CC(Sc2ncccc2C(=O)O)C(=O)N1 (centres undefined),-,-,-,-,-,.,.,.,.,.
CCOc1cc(C2NC(=O)NC(c3ccccc3)=C2C(=O)c2ccccc2)c(Br)cc1OCC(=O)O (centres undefined),-,-,-,-,-,.,.,.,.,.
COc1cccc(-c2nc(-c3ccc(C(=O)O)cc3)no2)c1,99,-,-,97,95,99,100,103,99,86
O=C(Nc1nccs1)c1cc(-c2ccccn2)nc2c(Cl)cccc12,-,-,-,-,-,.,.,.,.,.
O=C(O)c1ccc(-c2nc(-c3cccc(C(F)(F)F)c3)cs2)cc1,.,-,-,.,.,.,.,.,.,.
CC(=O)c1ccc(NS(=O)(=O)c2ccc(N)cc2)cc1,-,-,-,-,-,.,.,.,.,.
COc1ccc(NC(=O)c2cnn(-c3ccccc3)c2C)cc1OC,52,-,-,-,-,-,-,64,63,-
O=C(Nc1cccc2nsnc12)c1ccc2c(c1)OCO2,69,-,-,60,52,-,66,77,67,-
O=[N+]([O-])c1ccc2oc(-c3ccccc3)nc2c1,-,-,-,77,-,-,-,-,-,-
Cc1n[nH]c(=O)n1-c1ccc(OCc2ccccc2)cc1,-,-,-,-,-,.,.,.,.,.
Cc1ccc(-c2nc3cc(N)ccc3o2)cc1Br,93,-,-,91,87,-,91,101,74,-
Cc1ccc(-c2cc(C(=O)N3CCCCCC3)no2)cc1,61,-,-,-,-,-,-,-,-,-
Nc1ccc(Oc2ccc3c(c2)C(=O)N(CC2CCCO2)C3=O)cc1 (centres undefined),-,-,-,-,-,.,.,.,.,.
